Results filed as inconclusive are left out. The source made the active and inactive calls.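 The calls were made as follows: active = compounds raising caspase signal with fitted AC50 no more than tenfold above the top tested dose; inconclusive = flat curve at 30 to 70% activity, or unusable fit; inactive = the rest.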
System: MEF WT non-primed, caspase-Glo luminescence, 3 h
Test: caspase activation in non-primed cells, dose response, counter-screen for Bcl2-A1 inhibitor project, cell-based, caspase-Glo luminescence, 3 h (AID 449761)
Summary of the method: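 Technique: CaspaseGlo luminescence | Material: Non-primed wild-type MEF cells | Quantity: 2500 cells/well | Times: 3 h compound at 37 °C, 1 h detection at room temperature | Dosing: 100 nL compound added per well by pin transfer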

Compound	AC50
O=C(COc1ccc(/C=N/NC(=O)c2cc3ccccc3o2)cc1Cl)Nc1ccccc1	9.56 µM
O=S1(=O)CCOC[C@H](CC2CCCCC2)N1Cc1cccc(Cl)c1	> 35 µM (inactive)
CN1C2CCC1/C(=C/c1ccccn1)C(=O)/C2=C\c1ccccn1	> 35 µM (inactive)
CCOC(=O)N1C(=O)[C@@](c2ccc(Cl)cc2)(C(C)C)N1C(=O)OCC	> 35 µM (inactive)
Cc1cccc(Nc2nc(N)c([N+](=O)[O-])c(N3CCCC(C)C3)n2)c1 (configuration not stated)	> 35 µM (inactive)
Cc1ccc(-c2nc(NC(=O)c3nn(C)cc3[N+](=O)[O-])sc2C)cc1	5.96 µM
CCOC(=O)/C(=C\c1ccc(OC(F)F)cc1)C1=Nn2c(nnc2-c2ccc(Cl)cc2)SC1	4.15 µM
COc1cc2ncnc(NCc3ccc(F)cc3)c2cc1OC	> 35 µM (inactive)
CCc1ccc2nc(N(CCCN(C)C)C(=O)c3ccc(S(=O)(=O)N4CCc5ccccc5C4)cc3)sc2c1	> 35 µM (inactive)
COc1ccc(NC(=O)CSc2nc3ccc(Nc4nc(N5CCOCC5)nc(N5CCOCC5)n4)cc3s2)cc1	> 35 µM (inactive)
Cc1ccc(S(=O)(=O)c2nnn3c2nc(Nc2cccc(C)c2)c2ccccc23)cc1	> 35 µM (inactive)
COc1ccc(-c2ccc3c(c2)S(=O)(=O)c2cccc(C(=O)NC[C@@H]4CCCO4)c2C3=O)cc1OC	> 35 µM (inactive)
CSC[C@@H]1NC(=S)N(c2ccc(C)cc2)C1=O	> 35 µM (inactive)
COc1cc(C(=O)Nc2cc3c(cc2N2CCCCC2)n(C)c(=O)n3C)cc(OC)c1OC	> 35 µM (inactive)
Cc1ccc(NC(=O)c2ccc(N/N=C/c3cccc(O)c3)c([N+](=O)[O-])c2)cc1	29.8 µM
CC1(C)C[C@H](O)[C@]2(CO)[C@H](O)C[C@]3(C)C(=CCC4[C@@]5(C)CC[C@H](O)C(C)(C)C5CC[C@]43C)[C@@H]2C1 (some centres not stated)	> 35 µM (inactive)
COc1ccc(-c2cc3ccccc3oc2=O)cc1NC(=S)NC(=O)c1ccc2c(c1)OCCO2	5.96 µM
CC1CCc2c(sc3nc(C(C)(C)C)nc(N4CCN(C(=O)CCl)CC4)c23)C1 (configuration not stated)	13 µM
Cc1occc1-c1nnc(SCC(=O)NCCc2ccccc2)n1Cc1ccccc1	> 35 µM (inactive)
CC(=O)Nc1ncnc2c1c(-c1ccc(Cl)cc1)nn2C(C)(C)C	> 35 µM (inactive)
N#Cc1cccnc1N1CCN(C(=O)c2cccc3c2C(=O)c2ccc(-c4ccc(Cl)c(C(F)(F)F)c4)cc2S3(=O)=O)CC1	> 35 µM (inactive)
COc1ccc(C[C@H]2NC[C@H](O)[C@H]2OC(C)=O)cc1	> 35 µM (inactive)

Compound	AC50
COC(=O)c1ccc2c(c1)C(C)(C)C(/C=C/c1ccccc1O)=[N+]2C	8.57 µM
COc1ccccc1C(=O)Nc1ccnn1C1CCN(Cc2cn(C)c3ccccc23)CC1	> 35 µM (inactive)
COCc1cc(C)nc(SCC(=O)Nc2nc(C)cs2)c1C#N	> 35 µM (inactive)
Cc1c(CCOC(=O)c2ccc(N3CCOCC3)c([N+](=O)[O-])c2)sc[n+]1CC#N	> 35 µM (inactive)
Cc1cccc(C)c1NC(=O)C(Cl)C(=O)c1ccccc1 (configuration not stated)	> 35 µM (inactive)
CCc1nnc(NC(=O)c2nc(S(=O)(=O)Cc3ccccc3)ncc2Cl)s1	> 35 µM (inactive)
COc1cc(/C=C(/C#N)c2nc3ccccc3[nH]2)ccc1OCC(=O)Nc1ccccc1C(C)C	7.53 µM
CN(C)C/C=C(\c1ccc(Br)cc1)c1cccnc1	> 35 µM (inactive)
Cc1ccc(S(=O)(=O)N(C)Cc2ccc(C(=O)N/N=C/c3ccc(OC(F)F)cc3)cc2)cc1	> 35 µM (inactive)
COc1ccc(-c2ccc3c(c2)S(=O)(=O)c2cccc(C(=O)NCCOc4ccccc4)c2C3=O)cc1OC	> 35 µM (inactive)
O=C(NC[C@H]1CCCO1)c1cccc2c1C(=O)c1ccc(-c3ccc(F)cc3OCc3ccccc3)cc1S2(=O)=O	> 35 µM (inactive)
O=C1/C(=C\c2c(NCCOCCO)nc3ccccn3c2=O)SC(=S)N1Cc1ccco1	> 35 µM (inactive)
Cc1ccc(CS(=O)(=O)c2ncc(Cl)c(C(=O)Nc3nnc(C(C)C)s3)n2)cc1	> 35 µM (inactive)
O=c1c(Cl)c(Cl)cnn1Cc1ccccc1Cl	> 35 µM (inactive)
O=C(c1ccc(COc2ccc3ccccc3c2)o1)N1N=C(C(F)F)CC1(O)C(F)F (configuration not stated)	> 35 µM (inactive)
C=C1/C=C(\C)[C@](C)(O)C[C@H](O)CC(=O)[C@H](O)[C@@H](O)[C@H](C)C[C@H](C)OC(=O)/C(C)=C/CC/C=C/[C@@H]2O[C@H]2C[C@H](C)C1	> 35 µM (inactive)
O=C(Nc1ccc2oc(-c3cccc(F)c3)nc2c1)c1ccccc1F	> 35 µM (inactive)
CC1=NNC(=O)/C1=C\c1cn(-c2ccccc2)nc1-c1ccccc1	11.3 µM
CC(CCc1ccccc1)NC(=O)c1ccc(NC(=O)c2ccccc2)cc1 (configuration not stated)	27.7 µM
CC(C)CCN(C(=O)Cc1ccc(Cl)c(Cl)c1)c1c(N)n(Cc2ccccc2)c(=O)[nH]c1=O	14.6 µM
COc1ccc(NC(=O)c2cccc3c2C(=O)c2ccc(-c4ccc(F)cc4OCc4ccccc4)cc2S3(=O)=O)cc1	> 35 µM (inactive)
COC(=O)Cc1csc(/N=C/c2c(O)n(-c3cccc(C(F)(F)F)c3)c(=O)c3ccccc23)n1	9.26 µM

Compound	AC50
Cc1ccc2c(c1)C(=O)C(=O)N2Cc1ccc(Br)cc1	> 35 µM (inactive)
C=CC(=O)Nc1ccc(CN2C(=O)N(c3c(Cl)c(OC)cc(OC)c3Cl)Cc3cnc(NCCCCN(CC)CC)nc32)cc1	> 35 µM (inactive)
CN(C)CCCN(C(=O)c1cc2cc([N+](=O)[O-])ccc2s1)c1nc2cc3c(cc2s1)OCCO3	> 35 µM (inactive)
CC(=O)[C@]1(O)Cc2c(O)c3c(c(O)c2[C@@H](O[C@H]2C[C@H](N)[C@H](O)[C@H](C)O2)C1)C(=O)c1ccccc1C3=O	> 35 µM (inactive)
CCOC(=O)C(C(=O)OCC)c1cc(Br)c2noc3c2c1C(=O)c1ccccc1-3	8.67 µM
Cc1cc(C(=O)CCl)c(C)n1CCc1ccc(Cl)cc1	> 35 µM (inactive)
O=C(NC1CCCCC1)C(c1ccc(F)cc1)N(CCc1ccccc1)C(=O)CN1C(=O)c2ccccc2S1(=O)=O (configuration not stated)	19.6 µM
CCOc1cc(/C=N/Nc2cc(C)nc(-n3nc(C)cc3C)n2)ccc1O	> 35 µM (inactive)
CCc1ccc(NC(=O)c2nc(S(=O)(=O)Cc3ccccc3)ncc2Cl)cc1	> 35 µM (inactive)
CC(=O)OC(C)(C)/C=C/C(=O)C(C)(O)C1[C@H](O)C[C@@]2(C)C3CC=C4C(CC[C@@H](O)C4(C)C)[C@]3(CO)C(=O)C[C@]12C (some centres not stated)	> 35 µM (inactive)
CN(c1ccccc1)c1ccc(/C=C/[N+](=O)[O-])cc1	8.45 µM
Cc1c(C=O)c(C=O)c(C)n1Cc1ccccc1	> 35 µM (inactive)
COc1cc(NC(=O)c2ccccc2F)ccc1NC(=O)c1cc2ccccc2o1	36.6 µM
O=C(Nc1ccc([N+](=O)[O-])cc1)C(Cc1ccccc1)N1C(=O)c2cccc3cccc(c23)C1=O (configuration not stated)	> 35 µM (inactive)
COc1ccc(OC[C@@H](O)CNC(=O)c2cccc3c2C(=O)c2ccc(-c4ccc(F)cc4OCc4ccccc4)cc2S3(=O)=O)cc1	> 35 µM (inactive)
O=C(NCc1ccccc1Br)c1cccc2c1C(=O)c1ccc(-c3ccc(OC(F)(F)F)cc3)cc1S2(=O)=O	> 35 µM (inactive)
NC(=S)c1cn(C2OC(CO)C(O)C2O)c2ncnc(N)c12 (configuration not stated)	> 35 µM (inactive)
CCOc1ccc(OCC(=O)N(CCC2=CCCCC2)c2c(N)n(Cc3ccccc3)c(=O)[nH]c2=O)cc1	26.8 µM
CCn1c(SCC(=O)c2ccccc2)nnc1-c1cc2cc(Br)ccc2o1	> 35 µM (inactive)
Cc1cccc(NC(=O)CSc2nc(C)c(CC(=O)c3ccc(Br)cc3)c(C)c2C#N)c1C	> 35 µM (inactive)
O=C(N=Nc1c(O)[nH]c2ccc([N+](=O)[O-])cc12)c1cc(-c2ccccc2Cl)nc2ccccc12	> 35 µM (inactive)
CC[C@H]1CN2CCc3cc(OC)c(OC)cc3[C@@H]2C[C@@H]1C[C@H]1NCCc2cc(OC)c(OC)cc21	> 35 µM (inactive)

Compound	AC50
CCS(=O)(=O)c1ncc(Cl)c(C(=O)Nc2ccc(S(=O)(=O)N3CCC(C)CC3)cc2)n1	> 35 µM (inactive)
Cc1ccc2nc(N(CCCN(C)C)C(=O)c3ccc(S(=O)(=O)N4CCc5ccccc5C4)cc3)sc2c1	> 35 µM (inactive)
CCOC(=O)c1c(C)oc2c1c(CN1CCN(C(=O)OCC)CC1)c(O)c1ccccc12	20.8 µM
COc1ccc(C(=O)/C=C/C(=O)N(CC(=O)NC2CCCCC2)Cc2cccs2)c(O)c1	23.7 µM
Cc1ccc(-c2nc(NC(=O)c3nn(C)cc3[N+](=O)[O-])sc2C)cc1C	5.21 µM
O=C(Nc1ccc(Cl)cc1Cl)c1cccc(N2C(=O)C=CC2=O)c1	35.8 µM
COc1ccccc1-c1cc(C(F)(F)F)nc(S(=O)(=O)CCCC(=O)NC(C)C)n1	25.8 µM
COc1ccc(C=C2C=C(C(C)(C)C)C(=O)C(C(C)(C)C)=C2)cc1OC	2.98 µM
CCC(Sc1nc2cc3c(cc2c(=O)n1Cc1ccco1)OCO3)C(=O)Nc1cccc(OC)c1 (configuration not stated)	> 35 µM (inactive)
COc1cccc(C(=O)C(C#N)=C(SC)SC)c1	> 35 µM (inactive)
CCN(C(=O)CCN1C(=O)c2ccccc2S1(=O)=O)c1ccccc1	> 35 µM (inactive)
N#CC(C#N)=C1C=CC=CN1/C(=C\c1ccccc1Cl)C(=O)c1ccccc1	5.01 µM
O=C(Nc1ccc2oc(-c3ccccc3)nc2c1)c1ccccc1F	> 35 µM (inactive)
O=C(NCCc1ccccc1)C(c1cccs1)N(C(=O)CCl)c1ccc(Cl)cc1 (configuration not stated)	16.4 µM
CC1=CC(=O)C(C(C)C)=C/C1=N/OS(=O)(=O)c1ccccc1	22 µM
CCc1nnc(NC(=O)CSc2nc(-c3ccccc3)cc(-c3ccc(F)cc3)c2C#N)s1	32.2 µM
COc1ccc(-c2c(C#N)c(N)nc(Sc3ccc(Cl)cc3)c2C#N)cc1	> 35 µM (inactive)
COc1ccc(N(C(=O)CCl)C(C(=O)NCCc2ccccc2)c2cccs2)cc1Cl (configuration not stated)	27.4 µM
Cc1ccc(C2(c3ccc(C)cc3)CC2C(=O)Nc2ccc([N+](=O)[O-])cc2O)cc1 (configuration not stated)	> 35 µM (inactive)
COc1ccc(-c2ccc3c(c2)S(=O)(=O)c2cccc(C(=O)NCc4cccc(OC(F)(F)F)c4)c2C3=O)cc1OC	8.54 µM
O=C(COc1ccc(/C=N/NC(=O)c2cc3ccccc3o2)cc1Br)Nc1ccccc1	28.5 µM

— PubChem BioAssay AID449761 (Broad Institute, 2010)
